In PubChem BioAssay:
The source made the active and inactive calls. Rule as the data show it, unless noted: active = inhibition above about 30%; inactive = the rest.

Assays:
[1] = Her2 expression decrease, cell viability multiplex – SKBR3 breast tumor cells, AlphaScreen, ATP viability, primary screen (AID 461;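 active = Her2 level under about 52% in both replicate screens, with viability over 70% of control, limit read from the data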;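 as to Her2 level: lower value means less Her2 protein in the cells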;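 as to viability: percent of carrier control wells set as 100% viability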); details: SKBR3 Her2 protein level, 18-24 h, measured here: SKBR3 viability, ATP luminescence, at 10 µM
[2] = target: Receptor tyrosine-protein kinase erbB-2 (Homo sapiens) (UniProt P04626); assay: as above; details: 18-24 h, at 10 µM, stronger effect = lower value
[3] = reduced viability of SK-BR-3 breast cancer cells – cell-based, 24 h, human, pilot screen (AID 572;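 active = viability at or below 10% of carrier control in both of two separate runs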;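 also: compound exposure lasted between 18 and 24 h rather than exactly 24 h; 100% = carrier-treated control wells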); details: SK-BR-3 viability, CellTiter-Glo luminescence, at 10 µM, stronger effect = lower value
[4] = HUVEC growth inhibition – cell-based, human, primary screen (AID 575;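 active = viability at or below 30% in both replicate assays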;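 also: 100% = median of untreated cell wells with 0.1% DMSO on each plate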); details: HUVEC proliferation, CellTiter-Glo luminescence, 72 h; at 10 µM; stronger effect = lower value
In short: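 Material: primary human umbilical vein endothelial cells / Schedule: 72 h exposure, 37 °C, 5% CO2, 30 min RT equilibration / Signal: ATP-based CellTiter-Glo luminescent read / Read-out basis: percent of median DMSO-control luminescence / Control set: 32 DMSO-only cell-control wells (high), 32 MePR drug-control wells (low) per plate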

[5] = H69AR cell proliferation blockers – human, duplicate replicates, primary screen (AID 580;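 active = viability at or under a set limit in both replicates, limit being median viability minus 3 SD, cut at about 48% in these data, passing the limit was not always enough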;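 also: 100% = mean luminescence of untreated wells and 0% = no signal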); details: H69AR lung tumor cells viability, ATP luminescence, 72 h; at 10 µM; stronger effect = lower value
[6] = MRP1 drug-resistance reversers in H69AR cells – cell-based, doxorubicin co-treatment, pilot screen (AID 601;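 active = viability loss from added drug above about 55%, and viability with drug at most 40%, in both replicates, limit read from the data, passing the limit was not always enough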); details: CellTiter-Glo, 72 h, at 10 µM; for differential viability (reversal): stronger effect = higher value
[7] = yeast transport mutant growth inhibition pilot in 384-well plates, post-Golgi transport modulator project (AID 636; in the data active = inhibition above about 31%); details: absorbance 615 nm, about 18 h, stronger effect = higher value
[8] = growth suppression of yeast trafficking mutant, preliminary HTS, modulators of trafficking downstream of Golgi apparatus project, 1536-format plate, OD 615 nm (AID 637); details: yeast transport mutant growth, absorbance 615 nm, 18 h; stronger effect = higher value
[9] = H69AR cells + 2 uM doxorubicin, measured here: viability with 2 uM doxorubicin, stronger effect = lower value
[10] = H69AR cells, compound alone cytotoxicity

Sequence of Receptor tyrosine-protein kinase erbB-2 (Homo sapiens) (P04626 whole entry, looked up): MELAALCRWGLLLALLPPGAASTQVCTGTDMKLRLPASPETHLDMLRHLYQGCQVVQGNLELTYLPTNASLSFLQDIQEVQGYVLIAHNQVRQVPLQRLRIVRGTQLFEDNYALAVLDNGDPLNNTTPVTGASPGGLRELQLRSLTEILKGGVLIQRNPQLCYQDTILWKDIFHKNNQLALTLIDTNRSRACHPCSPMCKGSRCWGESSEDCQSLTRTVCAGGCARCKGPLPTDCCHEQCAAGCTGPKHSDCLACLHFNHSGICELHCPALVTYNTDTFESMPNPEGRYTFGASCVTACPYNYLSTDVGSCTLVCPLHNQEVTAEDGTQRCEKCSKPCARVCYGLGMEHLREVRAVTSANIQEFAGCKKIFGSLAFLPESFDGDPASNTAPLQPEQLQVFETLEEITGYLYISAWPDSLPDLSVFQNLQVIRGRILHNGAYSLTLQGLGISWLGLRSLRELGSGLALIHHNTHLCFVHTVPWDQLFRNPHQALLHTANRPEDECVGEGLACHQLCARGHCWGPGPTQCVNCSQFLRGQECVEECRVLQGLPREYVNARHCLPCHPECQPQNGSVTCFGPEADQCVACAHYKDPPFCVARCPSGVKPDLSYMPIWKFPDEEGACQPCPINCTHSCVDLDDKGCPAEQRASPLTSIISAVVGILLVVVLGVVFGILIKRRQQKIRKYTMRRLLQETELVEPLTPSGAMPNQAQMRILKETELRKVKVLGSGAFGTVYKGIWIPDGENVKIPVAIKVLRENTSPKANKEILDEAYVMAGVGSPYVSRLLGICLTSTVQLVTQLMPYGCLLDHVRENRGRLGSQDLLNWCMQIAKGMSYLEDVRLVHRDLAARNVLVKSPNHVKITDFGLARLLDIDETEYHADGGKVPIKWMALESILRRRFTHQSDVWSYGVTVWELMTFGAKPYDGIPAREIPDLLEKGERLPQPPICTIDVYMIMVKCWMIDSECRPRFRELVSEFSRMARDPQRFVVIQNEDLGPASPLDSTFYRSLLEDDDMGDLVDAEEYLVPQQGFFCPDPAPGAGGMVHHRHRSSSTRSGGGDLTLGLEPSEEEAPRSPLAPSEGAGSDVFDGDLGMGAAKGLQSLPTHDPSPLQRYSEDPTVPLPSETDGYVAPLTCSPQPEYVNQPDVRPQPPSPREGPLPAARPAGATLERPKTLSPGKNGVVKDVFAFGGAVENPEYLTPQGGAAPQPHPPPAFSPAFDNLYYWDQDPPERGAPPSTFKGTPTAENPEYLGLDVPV

Row | SMILES | viability [1] [%] | Her2 level [2] | viability [3] | viability [4] | viability [5] | differential viability (reversal) ([6]; H69AR cells + 2 uM doxorubicin) | viability [6, 9] [%] | viability [6, 10] [%] | inhibition [7] | inhibition [8]
1 | NC(=O)CSc1nnc(-c2ccc(O)cc2)n1Cc1ccco1 | 108 | 102% (inactive) | 108% (inactive) | 105% (inactive) | 98.6% (inactive) | 9.33% (inactive) | 89.3 | 98.6 | -6% (inactive) | 4.68% (inactive)
2 | CCN(CC)S(=O)(=O)c1ccc2c(c1)c(=O)c(C(=O)NCCOC)cn2C | 88.5 | 99.5% (inactive) | 88.5% (inactive) | 101% (inactive) | 83.1% (inactive) | -12.5% (inactive) | 95.6 | 83.1 | -5.95% (inactive) | -5.5% (inactive)
3 | C=CCn1c(SCc2ccc(C#N)cc2)nnc1-c1cccc(Cl)c1 | 95.5 | 86% (inactive) | 95.5% (inactive) | 102% (inactive) | 80.2% (inactive) | -3.84% (inactive) | 84 | 80.2 | -2.21% (inactive) | -0.17% (inactive)
4 | NC(=O)c1ccccc1NC(=O)CN1CCOCC1 | 106 | 87% (inactive) | 106% (inactive) | 104% (inactive) | 88.1% (inactive) | 6.19% (inactive) | 81.9 | 88.1 | -1.87% (inactive) | 0.32% (inactive)
5 | C=CCn1c(SCC(=O)NC23CC4CC(CC(C4)C2)C3)nc(O)cc1=O | 138 | 108% (inactive) | 138% (inactive) | 91.4% (inactive) | 92.9% (inactive) | 0.68% (inactive) | 92.2 | 92.9 | -1.18% (inactive) | -0.48% (inactive)
6 | Cc1noc(C)c1S(=O)(=O)N1CCC(C(=O)N2CCN(Cc3ccc4c(c3)OCO4)CC2)CC1 | 94 | 92.5% (inactive) | 94% (inactive) | 99% (inactive) | 91.9% (inactive) | -6.75% (inactive) | 98.6 | 91.9 | -1.45% (inactive) | -0.63% (inactive)
7 | CCCCOc1ccc(-c2nnc(N)s2)cc1 | 85.5 | 98% (inactive) | 85.5% (inactive) | 93.3% (inactive) | 98.5% (inactive) | 12.6% (inactive) | 85.9 | 98.5 | 3.33% (inactive) | 1.15% (inactive)
8 | NC(=O)NC(c1ccccc1)c1ccccc1F (stereo not given) | 91 | 106% (inactive) | 91% (inactive) | 91.6% (inactive) | 105% (inactive) | 6.78% (inactive) | 98.3 | 105 | -0.51% (inactive) | -8% (inactive)
9 | Cc1ccc(Cn2c(C(=O)NCCCN3CCOCC3)cc3sccc32)cc1 | 84.5 | 76.5% (inactive) | 84.5% (inactive) | 63.6% (inactive) | 77.6% (inactive) | -3.47% (inactive) | 81.1 | 77.6 | -3.16% (inactive) | -1.27% (inactive)
10 | COc1ccc(C2C(C(=O)c3sc(C)nc3C)=C(O)C(=O)N2CCN(C)C)cc1OC (stereo not given) | 108 | 111% (inactive) | 108% (inactive) | 99.3% (inactive) | 86.7% (inactive) | -8.1% (inactive) | 94.8 | 86.7 | -2.27% (inactive) | -2.79% (inactive)
11 | CCSc1nncn1/N=C/c1ccc(OC)c(OC)c1 | 84 | 124% (inactive) | 84% (inactive) | 91.8% (inactive) | 91.6% (inactive) | -3.4% (inactive) | 95 | 91.6 | -0.9% (inactive) | -7.5% (inactive)
12 | CC(=O)c1cc(Cl)ccc1OC(=O)c1ccco1 | 106 | 92.5% (inactive) | 106% (inactive) | 95.3% (inactive) | 89.2% (inactive) | -3.25% (inactive) | 92.5 | 89.2 | -0.65% (inactive) | -4.43% (inactive)
13 | c1cn(CC2(Cn3ccnc3)COC2)cn1 | 103 | 70.5% (inactive) | 103% (inactive) | 83% (inactive) | 99.7% (inactive) | 12% (inactive) | 87.8 | 99.7 | -3.77% (inactive) | -0.79% (inactive)
14 | O=C(OCC(=O)N1CCCC1)c1ccccc1OCc1ccccc1 | 96 | 79.5% (inactive) | 96% (inactive) | 73.2% (inactive) | 99.4% (inactive) | 11.1% (inactive) | 88.3 | 99.4 | -7.7% (inactive) | 1.31% (inactive)
15 | CCOC(=O)N1CCN(c2c(N3CCN(c4ccccc4OC)CC3)c(=O)c2=O)CC1 | 94.5 | 104% (inactive) | 94.5% (inactive) | 109% (inactive) | 84.2% (inactive) | 8.68% (inactive) | 75.5 | 84.2 | -4% (inactive) | -7.38% (inactive)
16 | COc1cc(C(=O)N2CCN(C(=O)CC(C)C)CC2)cc(OC)c1OC | 93.5 | 106% (inactive) | 93.5% (inactive) | 101% (inactive) | 91.3% (inactive) | -6.59% (inactive) | 97.9 | 91.3 | 2.63% (inactive) | 13.2% (inactive)
17 | O=C(CSc1nnc(COc2ccc(Cl)cc2)o1)N1CCN(c2ccccc2)CC1 | 100 | 83% (inactive) | 100% (inactive) | 57% (inactive) | 90.2% (inactive) | -2.18% (inactive) | 92.4 | 90.2 | -3.2% (inactive) | 3.11% (inactive)
18 | Cn1c(SCc2ccc3c(c2)OCO3)nnc1-c1ccccc1 | 99.5 | 108% (inactive) | 99.5% (inactive) | 99.1% (inactive) | 96.2% (inactive) | 11.7% (inactive) | 84.4 | 96.2 | 1.45% (inactive) | -1.11% (inactive)
19 | COC(=O)C1=C(C)OC(N)=C(C#N)C1c1c(C)nn(-c2ccccc2)c1Cl (stereo not given) | 89 | 118% (inactive) | 89% (inactive) | 70.7% (inactive) | 79.7% (inactive) | -6.99% (inactive) | 86.7 | 79.7 | -0.27% (inactive) | 16.6% (inactive)
20 | CC1(C)NC(=O)N(CC(O)CN(Cc2ccccc2)Cc2ccccc2)C1=O (stereo not given) | 78 | 78.5% (inactive) | 78% (inactive) | 108% (inactive) | 92.6% (inactive) | 13.7% (inactive) | 78.9 | 92.6 | -4.59% (inactive) | -10.2% (inactive)
